Results pooled from the literature.
Each line is one published result; the experiments were not run side by side.
Target: Serine/threonine-protein kinase 16 (STK16, Homo sapiens, UniProt O75716)

CCc1ccccc1C(=O)Nc1n[nH]c2c(C)c(F)c(C3C(C#N)=C(C)N(C)C(C)=C3C#N)cc12 — remaining binding (cell-free assay, competition with immobilised ligand; 1 µM): 79%
c1cncc(-c2cccc(Nc3nccc(NC4CCCCC4)n3)c2)c1 — remaining binding (binding, competition with immobilised ligand; 10 µM): 42%
Cc1cc(C)c(-n2ccn3nc(-c4cccnc4)cc23)cc1NC(=O)c1cc(C#N)cc(S(F)(F)(F)(F)F)c1 — remaining binding (cell-free assay, competition with immobilised ligand; 0.1 µM): 64.3%
COc1cnc(Nc2cccc(S(N)(=O)=O)c2)nc1N1CCN(c2ccccc2)CC1 — remaining binding (binding, competition with immobilised ligand; 1 µM): 57%
F[C@@H]1CCN(c2nccc(-c3cnn4ncccc34)n2)C1 — remaining binding (binding; 1 µM): 100%
O=C(NCC1CCOCC1)c1n[nH]cc1NC(=O)c1c(F)cccc1F — remaining binding (binding, competition with immobilised ligand; 1 µM): 91%
COc1ccnn2ncc(-c3ccnc(N(C)C)n3)c12 — remaining binding (binding; 1 µM): 85%
CN(C)C(=O)Cn1cc(-c2nc([C@@](C)(c3ccc(-c4cnc(N)nc4)cc3)C3CC3)no2)cn1 — remaining binding (cell-free assay, competition with immobilised ligand; 1 µM): 100%
COc1cnc(Nc2cccc(S(N)(=O)=O)c2)nc1N1CCN(c2ccccc2)C(=O)C1 — remaining binding (binding, competition with immobilised ligand; 1 µM): 30%
CCC(=O)N[C@@H]1CC[C@H](C(=O)N(C)c2ccc(-c3nc4ccccc4o3)cc2)C1 — remaining binding (cell-free assay, competition with immobilised ligand; 1 µM): 100%
O=C(c1ccc(Nc2ncc(Cl)c(-c3cc4ccccc4s3)n2)cc1)N1CCC(N2CCCC2)CC1 — remaining binding (binding, competition with immobilised ligand; 1 µM): 5.6%
CO[C@@H](C)c1c(Nc2ccc([C@H](N(C)C(=O)C3CCS(=O)(=O)CC3)C(F)(F)F)cc2)cnc2cc(Cl)nn12 — remaining binding (cell-free assay, competition with immobilised ligand; 1 µM): 75%
C[C@@H](c1ccc(-n2cnc3c(N)ncnc32)cc1)N1CCc2nn(C)c(Cc3ccccc3)c2C1=O — remaining binding (binding, competition with immobilised ligand; 0.1 µM): 85%
CC1CCCN1c1nccc(-c2cnn3ncccc23)n1 (stereo not drawn) — remaining binding (binding; 1 µM): 86%
O=C(NCCCN1CCOCC1)c1ccc(Nc2ncc(Cl)c(-c3ccc(Cl)s3)n2)cc1 — remaining binding (binding, competition with immobilised ligand; 1 µM): 1.1%
C=CC(=O)N1CCC(C(=O)NCC(=O)N2CCN(c3nc(-c4cnc(N)nc4C(F)F)nc(N4CCOCC4)n3)CC2)CC1 — remaining binding (binding, competition with immobilised ligand; 1 µM): 92%
CN(CCCC(F)(F)F)c1nccc(-c2cnn3ncccc23)n1 — remaining binding (binding; 1 µM): 79%
Nc1ncc2c(n1)-c1c([nH]c3ccc(C#CC4CC4)cc13)CCCC2 — remaining binding (binding, competition with immobilised ligand; 1 µM): 100%
N[C@H]1CCN(c2nccc(-c3cnn4ncccc34)n2)C1 — remaining binding (binding; 1 µM): 91%
CCCCN(CCCC)C(=O)CN1C[C@H](c2cc(OC)c3c(c2)OCO3)[C@@H](C(=O)O)[C@@H]1CC(C)(C)CCC — remaining binding (cell-free assay, competition with immobilised ligand; 1 µM): 100%
Cc1cnc(Nc2ccc(C(=O)N3CCC(N4CCCC4)CC3)cc2)nc1-c1cc2ccccc2s1 — remaining binding (binding, competition with immobilised ligand; 1 µM): 3.4%
